Converted amounts (≈) assume the structure as drawn.
How the values were obtained:
HeLa [1] = assay: Tested in plaque-reduction assay with rhinovirus type 20 at indicated concentration. and the number of plaque formed was reported at conc. 0.35 ug/mL; format: functional, Homo sapiens
Procedure, shortened: (§1)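 Virus was adsorbed onto confluent monolayers for 1 h at room temperature. Monolayers were overlaid with a 1:1 mix of 1% agarose and 2× MEM (Earle's salts, 2.5% FBS) containing compound, diluted from a 10000 μg/mL Me2SO stock. Flasks were incubated at 32 °C until control plaques reached 2–10 mm. Cells were then fixed in 10% formalin–2% sodium acetate and stained with crystal violet, and plaques were counted. Counts from duplicate flasks were averaged.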

HeLa [2] = assay: Tested in plaque-reduction assay with rhinovirus type 20 at indicated concentration. and the number of plaque formed was reported at conc. 0.75 ug/mL; format: functional, Homo sapiens; procedure, shortened: as §1
HeLa [3] = assay: Tested in plaque-reduction assay with rhinovirus type 20 at indicated concentration. and the number of plaque formed was reported at conc. 0.00 ug/mL; format: functional, Homo sapiens; procedure, shortened: as §1
HeLa [4] = assay: Tested in plaque-reduction assay with rhinovirus type 20 at indicated concentration. and the number of plaque formed was reported at conc. 0.02 ug/mL; format: functional, Homo sapiens; procedure, shortened: as §1
HeLa [5] = assay: Tested in plaque-reduction assay with rhinovirus type 20 at indicated concentration. and the number of plaque formed was reported at conc. 0.04 ug/mL; format: functional, Homo sapiens; procedure, shortened: as §1
HeLa [6] = assay: Tested in plaque-reduction assay with rhinovirus type 20 at indicated concentration. and the number of plaque formed was reported at conc. 0.08 ug/mL; format: functional, Homo sapiens; procedure, shortened: as §1
HeLa [7] = assay: Tested in plaque-reduction assay with rhinovirus type 20 at indicated concentration. and the number of plaque formed was reported at conc. 0.17 ug/mL; format: functional, Homo sapiens; procedure, shortened: as §1
HeLa [8] = assay: Percent reduction of plaque formation by rhinovirus type 20 in HeLa cells at conc. 0.00 ug/mL.; format: functional, Homo sapiens; procedure, shortened: as §1
HeLa [9] = assay: Percent reduction of plaque formation by rhinovirus type 20 in HeLa cells at conc. 0.02 ug/mL.; format: functional, Homo sapiens; procedure, shortened: as §1
HeLa [10] = assay: Percent reduction of plaque formation by rhinovirus type 20 in HeLa cells at conc. 0.04 ug/mL.; format: functional, Homo sapiens; procedure, shortened: as §1
HeLa [11] = assay: Percent reduction of plaque formation by rhinovirus type 20 in HeLa cells at conc. 0.08 ug/mL.; format: functional, Homo sapiens; procedure, shortened: as §1
HeLa [12] = assay: Percent reduction of plaque formation by rhinovirus type 20 in HeLa cells at conc. 0.17 ug/mL.; format: functional, Homo sapiens; procedure, shortened: as §1
HeLa [13] = assay: Percent reduction of plaque formation by rhinovirus type 20 in HeLa cells at conc. 0.35 ug/mL.; format: functional, Homo sapiens; procedure, shortened: as §1
HeLa [14] = assay: Percent reduction of plaque formation by rhinovirus type 20 in HeLa cells at conc. 0.75 ug/mL.; format: functional, Homo sapiens; procedure, shortened: as §1
HeLa [15] = assay: Dose required to prevent rhinovirus type 14 plaque formation in HeLa cells by 50%ug/mL of agar overlay; format: functional, Homo sapiens
Procedure, shortened: (§2)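 Confluent monolayers were infected with diluted virus and allowed to adsorb for 1 h at room temperature. They were then overlaid with 1% agarose mixed 1:1 with 2× MEM (Earle's salts, 2.5% FBS), containing compound diluted from a 10000 μg/mL Me2SO stock. Incubation was at 32 °C until control plaques reached 2–10 mm. Cells were fixed with formalin–sodium acetate and stained with crystal violet, and plaques were counted. Duplicate flasks were averaged, and ID50 was estimated by plotting results between 10% and 90% inhibition.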

HeLa [16] = assay: Dose required to prevent rhinovirus type 15 plaque formation in HeLa cells by 50%ug/mL of agar overlay; format: functional; details: Homo sapiens, read-out: ID50 (the source's name); procedure, shortened: as §2
HeLa [17] = assay: Dose required to prevent rhinovirus type 16 plaque formation in HeLa cells by 50%ug/mL of agar overlay; format: functional; details: Homo sapiens, read-out: ID50 (the source's name); procedure, shortened: as §2
HeLa [18] = assay: Dose required to prevent rhinovirus type 20 plaque formation in HeLa cells by 50%ug/mL of agar overlay; format: functional; details: Homo sapiens, read-out: ID50 (the source's name); procedure, shortened: as §2
HeLa [19] = assay: Dose required to prevent rhinovirus type 3 plaque formation in HeLa cells by 50%ug/mL of agar overlay; format: functional; details: Homo sapiens, read-out: ID50 (the source's name)
Procedure, shortened: (§3)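 Confluent monolayers in flasks received 0.3 mL of diluted virus and adsorbed 1 h at room temperature. They were then overlaid with 1% agarose plus 2× MEM (Earle's salts, 2.5% FBS, penicillin, streptomycin) containing compound diluted from a 10000 μg/mL Me₂SO stock. Flasks were held at 32 °C until control plaques reached 2–10 mm, then fixed with formalin-acetate and stained with crystal violet. Plaques were counted in duplicate flasks and averaged, and ID₅₀ was estimated by plotting the 10–90% inhibition points.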

HeLa [20] = assay: Dose required to prevent rhinovirus type 32 plaque formation in HeLa cells by 50%ug/mL of agar overlay; format: functional; details: Homo sapiens, read-out: ID50 (the source's name); procedure, shortened: as §2
HeLa [21] = assay: Dose required to prevent rhinovirus type 33 plaque formation in HeLa cells by 50%ug/mL of agar overlay; format: functional; details: Homo sapiens, read-out: ID50 (the source's name); procedure, shortened: as §2
HeLa [22] = assay: Dose required to prevent rhinovirus type 37 plaque formation in HeLa cells by 50%ug/mL of agar overlay; format: functional; details: Homo sapiens, read-out: ID50 (the source's name); procedure, shortened: as §3
HeLa [23] = assay: Dose required to prevent rhinovirus type 48 plaque formation in HeLa cells by 50%ug/mL of agar overlay; format: functional; details: Homo sapiens, read-out: ID50 (the source's name); procedure, shortened: as §2
HeLa [24] = assay: Dose required to prevent rhinovirus type 50 plaque formation in HeLa cells by 50%ug/mL of agar overlay; format: functional; details: Homo sapiens, read-out: ID50 (the source's name); procedure, shortened: as §3
HeLa [25] = assay: Dose required to prevent rhinovirus type 61 plaque formation in HeLa cells by 50%ug/mL of agar overlay; format: functional; details: Homo sapiens, read-out: ID50 (the source's name); procedure, shortened: as §2
HeLa [26] = assay: Dose required to prevent rhinovirus type 65 plaque formation in HeLa cells by 50%ug/mL of agar overlay; format: functional; details: Homo sapiens, read-out: ID50 (the source's name); procedure, shortened: as §2
HeLa [27] = assay: Dose required to prevent rhinovirus type 69 plaque formation in HeLa cells by 50%ug/mL of agar overlay; format: functional; details: Homo sapiens, read-out: ID50 (the source's name); procedure, shortened: as §2
HeLa [28] = assay: Dose required to prevent rhinovirus type 72 plaque formation in HeLa cells by 50%ug/mL of agar overlay; format: functional; details: Homo sapiens, read-out: ID50 (the source's name); procedure, shortened: as §2
HeLa [29] = assay: Tested in plaque-reduction assay with rhinovirus type 20 at indicated concentration. and the number of plaque formed was reported at conc. 1.5 ug/mL; format: functional, Homo sapiens; procedure, shortened: as §1
HeLa [30] = assay: Tested in plaque-reduction assay with rhinovirus type 20 at indicated concentration. and the number of plaque formed was reported at conc. 3.0 ug/mL; format: functional, Homo sapiens; procedure, shortened: as §1
HeLa [31] = assay: Percent reduction of plaque formation by rhinovirus type 20 in HeLa cells at conc. 1.5 ug/mL.; format: functional, Homo sapiens; procedure, shortened: as §1
HeLa [32] = assay: Percent reduction of plaque formation by rhinovirus type 20 in HeLa cells at conc. 3.0 ug/mL.; format: functional, Homo sapiens; procedure, shortened: as §1
HeLa [33] = assay: Dose required to prevent rhinovirus type 70 plaque formation in HeLa cells by 50%ug/mL of agar overlay; format: functional; details: Homo sapiens, read-out: ID50 (the source's name); procedure, shortened: as §3

What does the source list for `CC(C)S(=O)(=O)n1c(N)nc2ccc(/C(=N/O)c3ccccc3)cc21` [ENVIROXIME]?
No. of plaques (HeLa [1]): 0; No. of plaques (HeLa [2]): 0; No. of plaques (HeLa [3]): 153; No. of plaques (HeLa [4]): 68; No. of plaques (HeLa [5]): 18; No. of plaques (HeLa [6]): 0; No. of plaques (HeLa [7]): 0; Reduction (HeLa [8]): 0%; Reduction (HeLa [9]): 55%; Reduction (HeLa [10]): 87%; Reduction (HeLa [11]): 100%; Reduction (HeLa [12]): 100%; Reduction (HeLa [13]): 100%; Reduction (HeLa [14]): 100%; ID50 (HeLa [15]): 0.03 pug ml-1; IC50 (HeLa [16]): 0.02 µg/mL (≈ 0.0558 µM); IC50 (HeLa [17]): 0.02 µg/mL (≈ 0.0558 µM); IC50 (HeLa [18]): 0.02 µg/mL (≈ 0.0558 µM); IC50 (HeLa [19]): 0.04 µg/mL (≈ 0.112 µM); IC50 (HeLa [20]): 0.01 µg/mL (≈ 0.0279 µM); IC50 (HeLa [21]): 0.01 µg/mL (≈ 0.0279 µM); IC50 (HeLa [22]): 0.04 µg/mL (≈ 0.112 µM); IC50 (HeLa [23]): 0.03 µg/mL (≈ 0.0837 µM); IC50 (HeLa [24]): > 0.01 µg/mL; IC50 (HeLa [25]): 0.01 µg/mL (≈ 0.0279 µM); IC50 (HeLa [26]): > 0.01 µg/mL; IC50 (HeLa [27]): 0.01 µg/mL (≈ 0.0279 µM); IC50 (HeLa [28]): 0.03 µg/mL (≈ 0.0837 µM)

Which No. of plaques (HeLa [1]) does the source give for `CC(C)S(=O)(=O)n1c(N)nc2ccc(/C(=N\O)c3ccccc3)cc21` [ZINVIROXIME] here?
The No. of plaques was 49.

And the No. of plaques (HeLa [2])?
The No. of plaques was 0.

And the No. of plaques (HeLa [29])?
Its No. of plaques is 0.

And the No. of plaques (HeLa [30])?
The No. of plaques was 0.

What about the No. of plaques (HeLa [3]) of the same molecule?
The No. of plaques was 153.

What about the No. of plaques (HeLa [6]) of the same molecule?
Its No. of plaques is 127.

What about the No. of plaques (HeLa [7]) of the same molecule?
Its No. of plaques is 87.

What about the Reduction (HeLa [8]) of the same molecule?
Its Reduction is 0%.

And the Reduction (HeLa [11])?
The Reduction was 16%.

And the Reduction (HeLa [12])?
Its Reduction is 50%.

And the Reduction (HeLa [13])?
The Reduction was 67%.

And the Reduction (HeLa [14])?
The Reduction was 100%.

And the Reduction (HeLa [31])?
Its Reduction is 100%.

And the Reduction (HeLa [32])?
The Reduction was 100%.

What about the IC50 (HeLa [15]; Homo sapiens, HeLa, read-out: ID50 (the source's name)) of the same molecule?
The IC50 was 0.36 µg/mL (≈ 1 µM).

And the IC50 (HeLa [16])?
The IC50 was 0.14 µg/mL (≈ 0.391 µM).

What about the IC50 (HeLa [17]) of the same molecule?
The IC50 was 0.16 µg/mL (≈ 0.446 µM).

And the IC50 (HeLa [18])?
Its IC50 is 0.19 µg/mL (≈ 0.53 µM).

What about the IC50 (HeLa [19]) of the same molecule?
The IC50 was 0.37 µg/mL (≈ 1.03 µM).

What about the IC50 (HeLa [20]) of the same molecule?
Its IC50 is 0.13 µg/mL (≈ 0.363 µM).

And the IC50 (HeLa [21])?
Its IC50 is 0.1 µg/mL (≈ 0.279 µM).

And the IC50 (HeLa [22])?
The IC50 was 0.25 µg/mL (≈ 0.697 µM).

And the IC50 (HeLa [23])?
The IC50 was 0.28 µg/mL (≈ 0.781 µM).

And the IC50 (HeLa [24])?
Its IC50 is 0.12 µg/mL (≈ 0.335 µM).

What about the IC50 (HeLa [25]) of the same molecule?
The IC50 was 0.07 µg/mL (≈ 0.195 µM).

What about the IC50 (HeLa [26]) of the same molecule?
Its IC50 is 0.07 µg/mL (≈ 0.195 µM).

What about the IC50 (HeLa [27]) of the same molecule?
Its IC50 is 0.08 µg/mL (≈ 0.223 µM).

And the IC50 (HeLa [33])?
The IC50 was 0.06 µg/mL (≈ 0.167 µM).

What about the IC50 (HeLa [28]) of the same molecule?
The IC50 was 0.3 µg/mL (≈ 0.837 µM).

Reference: ChEMBL document CHEMBL1121418, “Synthesis of syn and anti isomers of 6-[[(hydroxyimino)phenyl]methyl]-1-[(1-methylethyl)sulfonyl]-1H-benzimidazol-2-amine. Inhibitors of rhinovirus multiplication” (1980)
